Results published in ChEMBL document CHEMBL1821661, “Design, synthesis, and biological evaluation of pyrazolopyrimidine-sulfonamides as potent multiple-mitotic kinase (MMK) inhibitors (part I)” (Bioorg Med Chem Lett, 2011).

Experiments:
Aurora kinase A = biological target: T1, Aurora kinase A (Homo sapiens, UniProt O14965); experiment: Inhibition of Aurora kinase A assessed as phosphorylation of Lats2 substrate at […] by FRET assay
T1 sequence (O14965 whole entry): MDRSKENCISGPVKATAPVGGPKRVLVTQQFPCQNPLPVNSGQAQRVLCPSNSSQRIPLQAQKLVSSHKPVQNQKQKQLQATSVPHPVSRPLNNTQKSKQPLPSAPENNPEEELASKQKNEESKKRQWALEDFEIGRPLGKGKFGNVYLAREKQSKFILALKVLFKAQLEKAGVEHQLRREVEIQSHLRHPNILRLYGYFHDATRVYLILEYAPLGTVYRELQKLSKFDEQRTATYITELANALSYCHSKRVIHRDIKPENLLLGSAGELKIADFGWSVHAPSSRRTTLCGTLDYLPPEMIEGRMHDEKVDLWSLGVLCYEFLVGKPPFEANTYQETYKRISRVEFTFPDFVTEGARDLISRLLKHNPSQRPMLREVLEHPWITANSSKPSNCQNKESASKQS

[1] = biological target: Cyclin-dependent kinase 1/cyclin B1 (Homo sapiens, UniProt P06493); experiment: Inhibition of CDK1/Cyclin B assessed as phosphorylation of Z-lyte Peptide at […] by FRET assay; assay type: protein-complex assay
In short: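 Z-lyte FRET kinase assay. Kinase was at 3 nM final with a coumarin/fluorescein-labelled synthetic peptide substrate and ATP. Development-step cleavage of non-phosphorylated peptide disrupts FRET. % phosphorylation was calculated from the coumarin:fluorescein emission ratio, read at 445–520 nm. EC50s were obtained by curve fitting.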

K562 = experiment: Cell cycle arrest in human K562 cells assessed as accumulation of cells at G2/M phase after 24 hrs using propidium iodide by flow cytometry; assay type: functional, cell-based; conditions: K562, 24 h, read-out: IC50
In short: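 2 × 10⁴ K562 cells were exposed to varying compound concentrations for 24 h. Cells were stained with propidium iodide (50 µg/ml) in PBS containing 1% sodium citrate and 0.1% Triton X-100, and 5000 events were collected by flow cytometry. Cycle data were modelled by the Watson method. The minimum arrest concentration was taken where the G2:M peak ratio exceeded 1.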

HCT-116 [2] = experiment: Cytotoxicity against human HCT116 cells assessed as growth inhibition at 0.01 to 10 uM after 5 days by MTS assay; assay type: functional, cell-based; conditions: HCT-116, 120 h
[3] = Apparent permeability from apical to basolateral side of the human Caco2 cells after 2 hrs; assay type: ADME, cell-based; conditions: Caco-2
In short: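 Caco-2 cells, passage 25–50, were grown on transwell inserts. They were washed and pre-incubated 30 min at 37 °C in HBSS with 25 mM HEPES and 1% DMSO. Compound was added to the apical chamber and apical-to-basolateral transport was measured after 2 h at 37 °C with gentle shaking.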

[4] = Efflux ratio of permeability in human Caco2 cells; assay type: ADME, cell-based; conditions: Caco-2
In short: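 Caco-2 bidirectional transport, passage 25–50, in HBSS/25 mM HEPES/1% DMSO after a 30 min pre-incubation at 37 °C. Compound was dosed apically (A–B) or basolaterally (B–A) and incubated 2 h at 37 °C with gentle shaking.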

[5] = Hepatic blood flow in mouse liver microsomes assessed as compound remaining at 1.0 uM pre incubated for 5 mins at pH 7.4 by LC/MS/MS analysis; assay type: ADME, Microsome; conditions: read-out: QH
In short: (§1)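 Liver microsomes at 1 mg/mL protein in 50 mM potassium phosphate, pH 7.4, with 2.5 mM NADPH. Compound was used at 1.0 µM final and pre-incubated 5 min at 37 °C before NADPH started the reaction. Samples were taken at 0, 5 and 30 min, quenched in acetonitrile, and filtered. Results are expressed as %Q_h (hepatic blood flow).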

[6] = Hepatic blood flow in rat liver microsomes assessed as compound remaining at 1.0 uM pre incubated for 5 mins at pH 7.4 by LC/MS/MS analysis; assay type: ADME, Microsome; conditions: read-out: QH; in short: as §1
[7] = Hepatic blood flow in human liver microsomes assessed as compound remaining at 1.0 uM pre incubated for 5 mins at pH 7.4 by LC/MS/MS analysis; assay type: ADME, Microsome; conditions: read-out: QH; in short: as §1
Cytochrome P450 3A4 [8] = biological target: T2, Cytochrome P450 3A4 (Homo sapiens, UniProt P08684); experiment: Inhibition of CYP3A4 using a fluorescent probe 7-benzyloxy-4(trifluoromethyl)-coumarin; assay type: ADME
Cytochrome P450 3A4 [9] = biological target: T2, Cytochrome P450 3A4; experiment: Inhibition of CYP3A4 using a fluorescent probe 7-benzyloxyquinoline; assay type: ADME
Cytochrome P450 2C19 = Cytochrome P450 2C19 (Homo sapiens, UniProt P33261); experiment: Inhibition of CYP2C19; assay type: ADME
Cytochrome P450 2C9 = Cytochrome P450 2C9 (Homo sapiens, UniProt P11712); experiment: Inhibition of CYP2C9 using a fluorescent probe 7-methoxy-4-trifluoromethylcoumarin; assay type: ADME
In short: (§2)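 Fluorescent-probe CYP inhibition assay. Probes: 7-methoxy-4-trifluoromethylcoumarin for 2C9; 3-[2-(N,N-diethyl-N-methylamino)ethyl]-7-methoxy-4-methylcoumarin for 2D6.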

Cytochrome P450 2D6 = Cytochrome P450 2D6 (Homo sapiens, UniProt P10635); experiment: Inhibition of CYP2D6 using a fluorescent probe 3-[2-(N,N-diethyl-N-methylamino)ethyl]-7-methoxy-4methylcoumarin; assay type: ADME; in short: as §2
Cytochrome P450 1A2 = biological target: T3, Cytochrome P450 1A2 (Homo sapiens, UniProt P05177); experiment: Inhibition of CYP1A2; assay type: ADME
T3 sequence (P05177 whole entry): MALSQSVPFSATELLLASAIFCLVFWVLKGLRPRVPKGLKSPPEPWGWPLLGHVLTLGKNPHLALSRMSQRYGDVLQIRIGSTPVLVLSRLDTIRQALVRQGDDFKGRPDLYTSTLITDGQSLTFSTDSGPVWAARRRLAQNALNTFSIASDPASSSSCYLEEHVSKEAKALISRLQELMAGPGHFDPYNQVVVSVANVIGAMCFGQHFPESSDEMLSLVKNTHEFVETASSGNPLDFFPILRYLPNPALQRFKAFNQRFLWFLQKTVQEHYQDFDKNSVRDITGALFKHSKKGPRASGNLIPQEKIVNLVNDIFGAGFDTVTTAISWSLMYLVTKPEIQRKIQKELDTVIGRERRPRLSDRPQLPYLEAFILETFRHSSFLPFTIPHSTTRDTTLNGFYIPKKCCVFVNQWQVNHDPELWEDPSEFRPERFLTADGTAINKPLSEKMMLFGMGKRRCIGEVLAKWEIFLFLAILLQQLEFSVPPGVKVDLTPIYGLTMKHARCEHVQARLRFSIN

hERG (KCNH2) = hERG (KCNH2) (Homo sapiens, UniProt Q12809); experiment: Inhibition of human ERG up to 10 uM by patch clamp method
HCT-116 [10] = experiment: Antitumor activity against human HCT116 cells xenografted in nu/nu mouse assessed as tumor growth inhibition at 15 to 30 mg/kg, ip for 21 days relative to control; assay type: functional; conditions: dose mg/kg 15-30, route intraperitoneal
Mus musculus = experiment: Toxicity in nu/nu mouse xenografted with human HCT116 cells assessed as change in body weight at 15 to 30 mg/kg, […]; assay type: organism-based, HCT-116; design: dose 15-30 mg/kg, route intraperitoneal; conditions: in vivo, ip, 504 h

T2 sequence (P08684 whole entry): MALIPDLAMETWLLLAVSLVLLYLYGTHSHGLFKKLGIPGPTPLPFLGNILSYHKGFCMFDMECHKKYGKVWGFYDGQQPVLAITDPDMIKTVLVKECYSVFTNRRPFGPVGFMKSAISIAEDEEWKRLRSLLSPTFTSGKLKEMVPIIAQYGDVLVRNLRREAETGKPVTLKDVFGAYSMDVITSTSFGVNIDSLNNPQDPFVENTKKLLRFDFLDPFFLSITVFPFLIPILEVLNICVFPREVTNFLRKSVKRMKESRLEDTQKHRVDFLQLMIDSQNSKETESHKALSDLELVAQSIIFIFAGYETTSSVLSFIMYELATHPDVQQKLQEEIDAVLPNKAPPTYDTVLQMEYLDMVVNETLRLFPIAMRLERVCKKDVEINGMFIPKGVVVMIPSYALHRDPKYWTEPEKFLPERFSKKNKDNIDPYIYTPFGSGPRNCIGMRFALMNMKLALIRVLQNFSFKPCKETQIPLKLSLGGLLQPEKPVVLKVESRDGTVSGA
Cyclin-dependent kinase 1/cyclin B1, sequence (P06493 whole entry): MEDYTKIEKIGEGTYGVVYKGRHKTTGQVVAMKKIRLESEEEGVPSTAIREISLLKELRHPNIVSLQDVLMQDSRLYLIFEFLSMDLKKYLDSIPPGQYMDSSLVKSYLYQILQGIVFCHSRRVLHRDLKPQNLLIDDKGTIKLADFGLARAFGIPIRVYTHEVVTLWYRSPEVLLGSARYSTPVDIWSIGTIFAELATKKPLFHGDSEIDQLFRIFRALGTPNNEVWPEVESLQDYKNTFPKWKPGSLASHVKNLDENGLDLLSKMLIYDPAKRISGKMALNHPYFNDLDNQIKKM
Cyclin-dependent kinase 1/cyclin B1, sequence (P14635 whole entry, further chain): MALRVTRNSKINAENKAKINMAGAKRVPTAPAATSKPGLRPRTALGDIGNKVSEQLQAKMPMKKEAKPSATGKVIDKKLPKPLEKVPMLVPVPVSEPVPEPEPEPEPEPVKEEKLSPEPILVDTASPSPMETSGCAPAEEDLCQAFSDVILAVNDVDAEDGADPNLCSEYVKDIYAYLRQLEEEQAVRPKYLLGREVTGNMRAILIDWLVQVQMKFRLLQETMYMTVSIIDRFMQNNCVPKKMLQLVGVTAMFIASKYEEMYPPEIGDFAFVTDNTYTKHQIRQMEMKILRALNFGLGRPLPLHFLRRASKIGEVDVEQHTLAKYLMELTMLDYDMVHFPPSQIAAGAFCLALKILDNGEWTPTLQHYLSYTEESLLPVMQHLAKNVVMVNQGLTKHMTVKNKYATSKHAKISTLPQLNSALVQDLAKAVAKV
Cytochrome P450 2D6, sequence (P10635 whole entry): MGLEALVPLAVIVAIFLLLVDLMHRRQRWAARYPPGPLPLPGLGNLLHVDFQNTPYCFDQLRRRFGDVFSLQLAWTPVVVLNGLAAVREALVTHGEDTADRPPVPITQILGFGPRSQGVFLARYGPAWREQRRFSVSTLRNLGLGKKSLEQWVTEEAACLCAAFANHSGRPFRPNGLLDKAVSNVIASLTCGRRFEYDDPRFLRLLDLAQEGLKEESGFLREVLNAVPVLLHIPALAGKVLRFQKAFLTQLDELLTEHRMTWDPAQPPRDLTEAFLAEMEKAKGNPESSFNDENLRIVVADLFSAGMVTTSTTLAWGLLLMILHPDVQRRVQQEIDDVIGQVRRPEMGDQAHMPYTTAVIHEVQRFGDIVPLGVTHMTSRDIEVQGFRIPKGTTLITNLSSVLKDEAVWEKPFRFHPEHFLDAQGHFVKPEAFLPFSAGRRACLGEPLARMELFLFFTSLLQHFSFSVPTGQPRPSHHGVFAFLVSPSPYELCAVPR
Cytochrome P450 2C9, sequence (P11712 whole entry): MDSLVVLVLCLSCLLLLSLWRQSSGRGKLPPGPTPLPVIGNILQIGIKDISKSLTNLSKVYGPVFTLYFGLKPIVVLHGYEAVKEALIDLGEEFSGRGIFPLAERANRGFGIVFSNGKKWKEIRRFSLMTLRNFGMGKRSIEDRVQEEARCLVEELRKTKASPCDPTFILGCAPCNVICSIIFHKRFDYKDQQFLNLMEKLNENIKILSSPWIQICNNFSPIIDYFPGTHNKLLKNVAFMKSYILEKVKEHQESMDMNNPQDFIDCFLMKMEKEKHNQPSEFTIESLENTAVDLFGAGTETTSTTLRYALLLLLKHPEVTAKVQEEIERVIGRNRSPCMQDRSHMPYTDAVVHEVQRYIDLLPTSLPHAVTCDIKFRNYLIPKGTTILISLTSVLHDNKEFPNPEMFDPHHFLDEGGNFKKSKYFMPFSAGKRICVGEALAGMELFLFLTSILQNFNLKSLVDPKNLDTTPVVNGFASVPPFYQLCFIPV
Cytochrome P450 2C19, sequence (P33261 whole entry): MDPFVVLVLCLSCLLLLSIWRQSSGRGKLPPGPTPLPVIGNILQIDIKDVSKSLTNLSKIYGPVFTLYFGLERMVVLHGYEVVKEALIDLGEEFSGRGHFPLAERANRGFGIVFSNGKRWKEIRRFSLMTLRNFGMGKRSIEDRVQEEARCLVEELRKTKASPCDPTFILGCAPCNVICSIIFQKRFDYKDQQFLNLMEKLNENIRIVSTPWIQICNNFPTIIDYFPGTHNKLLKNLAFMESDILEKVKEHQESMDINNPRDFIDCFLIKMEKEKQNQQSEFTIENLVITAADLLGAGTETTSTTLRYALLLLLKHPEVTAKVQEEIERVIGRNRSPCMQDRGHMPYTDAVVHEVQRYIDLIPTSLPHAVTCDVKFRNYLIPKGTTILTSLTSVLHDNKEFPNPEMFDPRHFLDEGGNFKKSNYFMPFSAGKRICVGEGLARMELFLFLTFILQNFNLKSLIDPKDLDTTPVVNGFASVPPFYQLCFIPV
hERG (KCNH2), sequence (Q12809 whole entry): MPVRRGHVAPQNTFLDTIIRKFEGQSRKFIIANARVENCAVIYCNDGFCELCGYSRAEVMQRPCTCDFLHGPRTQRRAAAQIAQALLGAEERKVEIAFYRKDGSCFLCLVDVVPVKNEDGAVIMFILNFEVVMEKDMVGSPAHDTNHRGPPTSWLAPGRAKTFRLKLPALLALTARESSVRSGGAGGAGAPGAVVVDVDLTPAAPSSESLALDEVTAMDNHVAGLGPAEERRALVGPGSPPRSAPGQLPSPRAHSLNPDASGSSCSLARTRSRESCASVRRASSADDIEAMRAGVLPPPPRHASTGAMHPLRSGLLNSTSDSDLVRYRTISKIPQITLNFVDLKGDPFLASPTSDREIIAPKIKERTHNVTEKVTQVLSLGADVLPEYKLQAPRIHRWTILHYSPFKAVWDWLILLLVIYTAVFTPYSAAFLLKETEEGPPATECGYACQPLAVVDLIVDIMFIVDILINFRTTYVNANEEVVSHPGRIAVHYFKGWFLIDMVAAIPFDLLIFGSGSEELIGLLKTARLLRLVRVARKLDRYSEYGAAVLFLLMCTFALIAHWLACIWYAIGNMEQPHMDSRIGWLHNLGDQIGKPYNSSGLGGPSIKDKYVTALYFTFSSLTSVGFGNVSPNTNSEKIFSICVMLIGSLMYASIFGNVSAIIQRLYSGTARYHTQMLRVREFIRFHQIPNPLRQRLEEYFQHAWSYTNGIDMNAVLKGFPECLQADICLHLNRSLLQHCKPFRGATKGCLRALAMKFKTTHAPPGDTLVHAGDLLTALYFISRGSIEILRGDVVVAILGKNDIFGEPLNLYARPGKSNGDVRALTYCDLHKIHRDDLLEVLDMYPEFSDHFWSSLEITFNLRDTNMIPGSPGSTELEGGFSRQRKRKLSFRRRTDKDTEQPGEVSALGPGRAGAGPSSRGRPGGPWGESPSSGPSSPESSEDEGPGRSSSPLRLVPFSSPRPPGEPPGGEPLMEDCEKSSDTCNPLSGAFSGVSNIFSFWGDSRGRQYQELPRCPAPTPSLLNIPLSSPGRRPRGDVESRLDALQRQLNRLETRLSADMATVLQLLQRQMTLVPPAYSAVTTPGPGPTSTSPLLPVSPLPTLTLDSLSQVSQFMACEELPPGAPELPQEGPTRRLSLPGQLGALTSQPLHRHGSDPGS

| SMILES | IC50 (Aurora kinase A) [nM] | IC50 [1] [nM] | Minimum G2/M arrest concentration (K562) [nM] | IC50 (HCT-116 [2]) [nM] | also measured |
| --- | --- | --- | --- | --- | --- |
| CS(=O)(=O)N(CCN1CCOCC1)c1ccc(Nc2ncc3cnn(C4CCCCCC4)c3n2)cc1 | 14 | 23 | 100 | 160 | Papp A→B at 2 h [3]: 26.5 ×10⁻⁶ cm/s; efflux ratio [4]: 1.1; hepatic extraction ratio at 5 min, 1 µM [5]: 0.96; hepatic extraction ratio at 5 min, 1 µM [6]: 0.94; hepatic extraction ratio at 5 min, 1 µM [7]: 0.95; IC50 (Cytochrome P450 3A4 [8]): 40 nM; IC50 (Cytochrome P450 3A4 [9]): 40 nM; IC50 (Cytochrome P450 2C19): 30 nM; IC50 (Cytochrome P450 2C9): 1 nM; IC50 (Cytochrome P450 2D6): > 10000 nM; IC50 (Cytochrome P450 1A2): > 10000 nM; inhibition at up to 10 uM (hERG (KCNH2)): 40%; growth inhibition (GI) (HCT-116 [10]): 50%; Activity (Mus musculus): Non-toxic |
| CS(=O)(=O)N(CCN)c1ccc(Nc2ncc3cnn(C4CCCCCC4)c3n2)cn1 |  | 3 | 300 | 119 |  |
| CS(=O)(=O)N(CCCN1CCCCC1)c1ccc(Nc2ncc3cnn(C4CCCCCC4)c3n2)cc1 | 9 | 6 | 100 | 92 |  |
| CS(=O)(=O)N(CCN)c1ccc(Nc2ncc3cnn(C4CCCCCC4)c3n2)cc1 | 20 | 5 | 100 | 60 |  |
| CS(=O)(=O)N(CCO)c1ccc(Nc2ncc3cnn(C4CCCCCC4)c3n2)cn1 | 110 | 4 | 300 | 145 |  |
| CS(=O)(=O)N(CCCO)c1ccc(Nc2ncc3cnn(C4CCCCCC4)c3n2)cc1 | 6 | 6 | 100 | 78 |  |
| CS(=O)(=O)N(CCN1CCCC1)c1ccc(Nc2ncc3cnn(C4CCCCCC4)c3n2)cn1 | 350 | 10 | 1000 | 125 |  |
| CS(=O)(=O)N(CCCN1CCOCC1)c1ccc(Nc2ncc3cnn(C4CCCCCC4)c3n2)cc1 |  | 5 | 100 | 170 |  |
| CC(C)N(c1ccc(Nc2ncc3cnn(C4CCCCCC4)c3n2)cc1)S(C)(=O)=O | 5 | 90 | 300 | 240 |  |
| CN(C)CCN(c1ccc(Nc2ncc3cnn(C4CCCCCC4)c3n2)cn1)S(C)(=O)=O | 260 | 10 | 300 | 220 |  |
| CS(=O)(=O)N(c1ccc(Nc2ncc3cnn(C4CCCCCC4)c3n2)nc1)S(C)(=O)=O | > 10000 | > 10000 | > 3000 |  |  |
| CS(=O)(=O)N(CCO)c1ccc(Nc2ncc3cnn(C4CCCCCC4)c3n2)cc1 | 13 | 5 | 30 | 77 |  |
| CS(=O)(=O)N(Cc1ccncc1)c1ccc(Nc2ncc3cnn(C4CCCCCC4)c3n2)cn1 | 95 | 13 | 300 | 320 |  |
| CS(=O)(=O)N(Cc1ccncc1)c1ccc(Nc2ncc3cnn(C4CCCCCC4)c3n2)cc1 | 30 | 23 | 300 | 250 |  |
| CS(=O)(=O)N(CCN1CCOCC1)c1ccc(Nc2ncc3cnn(C4CCCCCC4)c3n2)cn1 | 150 | 31 | 2000 | 500 |  |
| CS(=O)(=O)Nc1ccc(Nc2ncc3cnn(C4CCCCCC4)c3n2)cn1 |  | 7 | 300 | 210 | Papp A→B at 2 h [3]: 20.1 ×10⁻⁶ cm/s; efflux ratio [4]: 1.5; hepatic extraction ratio at 5 min, 1 µM [5]: 0.33; hepatic extraction ratio at 5 min, 1 µM [6]: 0.3; hepatic extraction ratio at 5 min, 1 µM [7]: 0.39; IC50 (Cytochrome P450 3A4 [8]): > 10000 nM; IC50 (Cytochrome P450 3A4 [9]): > 10000 nM; IC50 (Cytochrome P450 2C19): > 10000 nM; IC50 (Cytochrome P450 2C9): > 10000 nM; IC50 (Cytochrome P450 2D6): > 10000 nM; IC50 (Cytochrome P450 1A2): > 10000 nM; inhibition at up to 10 uM (hERG (KCNH2)): 6.5% |
